# In PMC8240349 (Journal of Traditional and Complementary Medicine, 2021):
# Where two headings read alike, the source gives them in different places. Marks after values point to notes of the source that are not given here.
# Experiments:
# [1] = cited from earlier work
# [2] = test system: CCA; conditions: bioassay-guided activity; cited from earlier work
# [3] = type: in vivo, human; conditions: for AUC0-t / AUC0-∞ / CL/F / MRT / Vz/F / t1/2z / tmax / λ / Cmax: median (range)
# In short: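 Healthy Thai adults took oral 1,000 mg AL extract capsules with 200 ml water, either once (group 1) or daily for 21 days (group 2), with 20 active recipients per group. Plasma atractylodin was measured by reversed-phase C18 HPLC (UV 340 nm, acetonitrile:water 70:30, 25 °C; LOQ 2.5 ng/ml). Cmax was read from observed data. t1/2z came from log-linear regression of at least the last three points. MRT was AUMC0-∞/AUC0-∞.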
# [4] = rats, cited from earlier work
# [5] = group 1, single 1,000 mg AL, all
# [6] = group 1, single 1,000 mg AL, female
# [7] = group 1, single 1,000 mg AL, male
# [8] = group 2, daily 1,000 mg AL, day 1, all
# [9] = group 2, daily 1,000 mg AL, day 1, female
# [10] = group 2, daily 1,000 mg AL, day 1, male
# [11] = group 2, daily 1,000 mg AL, day 21, all
# [12] = group 2, daily 1,000 mg AL, day 21, female
# [13] = group 2, daily 1,000 mg AL, day 21, male
# [14] = intravenous 2 mg/kg body weight atractylodin
# [15] = oral 30 g/kg body weight A. rhizoma
# [16] = oral 40 g/kg body weight crude A. rhizoma
# [17] = oral 40 g/kg body weight processed A. rhizoma
structure (smiles),measurement,setting,value
C/C=C/C#CC#C/C=C/c1ccco1 [atractylodin],water solubility,[1],low water solubility
same,"IC50, anti-CCA activity",[2],20 to 25 µg/mL
same,plasma atractylodin after 6 h,"[3]; all participants, both groups",undetectable
same,"observed Cmax, range","[3]; both groups, model-independent analysis",7.1 to 152.7 ng/mL
same,AUC0-t,[3]; [5],118.27 (72.47–169.90) ng.h/ml
same,AUC0-∞,[3]; [5],123.70 (75.13–176.96) ng.h/ml
same,CL/F,[3]; [5],6.68 (4.46–13.70) l/kg/h
same,MRT,[3]; [5],2.42 (1.74–3.11) h
same,Vz/F,[3]; [5],11.45 (7.06–20.17) l/kg
same,t1/2z,[3]; [5],1.13 (0.78–1.48) h
same,tmax,[3]; [5],1 (0.75–1.5) h
same,λ,[3]; [5],0.62 (0.47–0.89) /h
same,AUC0-t,[3]; [6],122.67 (72.47–192.85) ng.h/ml
same,AUC0-∞,[3]; [6],128.13 (75.13–199.88) ng.h/ml
same,CL/F,[3]; [6],6.87 (4.48–13.70) l/kg/h
same,Cmax,[3]; [6],58.65 (42.50–96.80) ng/ml
same,MRT,[3]; [6],2.21 (1.70–3.74) h
same,Vz/F,[3]; [6],12.11 (6.62–20.17) l/kg
same,t1/2z,[3]; [6],1.18 (0.72–2.19) h
same,tmax,[3]; [6],1.0 (0.75–1.0) h
same,λ,[3]; [6],0.71 (0.37–0.92) /h
same,AUC0-t,[3]; [7],142.14 (83.48–199.75) ng.h/ml
same,AUC0-∞,[3]; [7],146.88 (86.09–226.53) ng.h/ml
same,CL/F,[3]; [7],6.29 (2.80–8.92) l/kg/h
same,Cmax,[3]; [7],59.20 (41.80.50–99.30) ng/ml
same,MRT,[3]; [7],2.42 (1.71–2.94) h
same,Vz/F,[3]; [7],11.49 (8.35–56.42) ^a l/kg
same,t1/2z,[3]; [7],1.23 (0.13–2.77) h
same,tmax,[3]; [7],1.0 (0.75–2.0) h
same,λ,[3]; [7],0.85 (0.29–1.10) /h
same,participants with atractylodin detected at 0.25 h,"[3]; group 1, single 1,000 mg AL, 10 participants",50%
same,AUC0-t,[3]; [8],93.06 (12.13–276.28) ng.h/ml
same,AUC0-∞,[3]; [8],112.2 (20.11–306.76) ng.h/ml
same,CL/F,[3]; [8],7.33 (2.87–33.43) l/kg/h
same,Cmax,[3]; [8],47.10 (7.10–129.90) ng/ml
same,MRT,[3]; [8],2.60 (1.58–5.17) h
same,Vz/F,[3]; [8],12.75 (4.44–61.56) l/kg
same,t1/2z,[3]; [8],1.16 (0.63–3.75) h
same,tmax,[3]; [8],1.0 (0.5–2.0) h
same,λ,[3]; [8],0.60 (0.19–1.11) /h
same,AUC0-t,[3]; [9],99.67 (42.88–276.28) ng.h/ml
same,AUC0-∞,[3]; [9],139.56 (70.21–248.22) ng.h/ml
same,CL/F,[3]; [9],6.43 (2.87–15.00) l/kg/h
same,Cmax,[3]; [9],54.35 (16.10–129.90) ng/ml
same,MRT,[3]; [9],2.66 (1.70–3.99) h
same,Vz/F,[3]; [9],11.97 (4.44–37.88) l/kg
same,t1/2z,[3]; [9],1.36 (0.85–1.75) h
same,λ,[3]; [9],0.52 (0.40–0.82) /h
same,AUC0-t,[3]; [10],82.88 (12.13–181.08) ng.h/ml
same,AUC0-∞,[3]; [10],92.40 (20.11–210.23) ng.h/ml
same,CL/F,[3]; [10],8.38 (3.77–33.43) l/kg/h
same,Cmax,[3]; [10],41.90 (7.10–67.20) ng/ml
same,MRT,[3]; [10],2.47 (1.58–5.17) h
same,Vz/F,[3]; [10],13.96 (6.73–61.56) l/kg
same,t1/2z,[3]; [10],1.09 (0.63–3.75) h
same,tmax,[3]; [10],1.0 (1.0–2.0) h
same,λ,[3]; [10],0.64 (0.19–1.11) /h
same,participants with atractylodin detected at 0.5 h,"[3]; group 2, daily 1,000 mg AL, day 1, 17 participants",85%
same,AUC0-t,[3]; [11],106.67 (40.42–259.81) ng.h/ml
same,AUC0-∞,[3]; [11],117.75 (48.73-269-21) ng.h/ml
same,CL/F,[3]; [11],6.80 (2.95–14.82) l/kg/h
same,Cmax,[3]; [11],46.95 (20.10–152.70) ng/ml
same,MRT,[3]; [11],2.64 (1.58–4.54) h
same,Vz/F,[3]; [11],12.85 (3.58–31.55) l/kg
same,t1/2z,[3]; [11],1.14 (0.80–2.17) h
same,tmax,[3]; [11],1.0 (0.5–2.0) h
same,λ,[3]; [11],0.61 (0.32–0.87) /h
same,AUC0-t,[3]; [12],118.05 (42.97–212.09) ng.h/ml
same,AUC0-∞,[3]; [12],145.54 (67.49–232.33) ng.h/ml
same,CL/F,[3]; [12],5.93 (3.79–11.38) l/kg/h
same,Cmax,[3]; [12],52.55 (20.10–152.70) ng/ml
same,MRT,[3]; [12],2.61 (1.58–4.54) h
same,Vz/F,[3]; [12],12.12 (5.11–31.55) l/kg
same,t1/2z,[3]; [12],1.28 (0.80–2.17) h
same,tmax,[3]; [12],1.0 (0.5–2.0) h
same,λ,[3]; [12],0.54 (0.32–0.87) /h
same,AUC0-t,[3]; [13],75.38 (40.42–259.81) ng.h/ml
same,AUC0-∞,[3]; [13],91.67 (48.73-269-21) ng.h/ml
same,CL/F,[3]; [13],7.90 (2.95–14.82) l/kg/h
same,Cmax,[3]; [13],44.0 (22.0–107.0) ng/ml
same,MRT,[3]; [13],2.64 (1.95–3.08) h
same,Vz/F,[3]; [13],13.79 (3.58–22.13) l/kg
same,t1/2z,[3]; [13],1.08 (0.84–1.65) h
same,tmax,[3]; [13],1.0 (1.0–2.0) h
same,λ,[3]; [13],0.64 (0.42–0.82) /h
same,participants with atractylodin detected at 0.5 h,"[3]; group 2, daily 1,000 mg AL, day 21, 19 participants",95%
same,plasma atractylodin level at 4 h,"[3]; group 2, daily 1,000 mg AL, range",2.5 to 18.2 ng/mL
same,accumulation after multiple oral dosing,"[3]; human plasma, multiple oral dosing for 21 days",no accumulation
same,time by which atractylodin was cleared in plasma,[3]; most participants,≤ 4 h
same,central volume of distribution (Vc),[4]; [14],31.7 L/kg
same,t1/2,[4]; [14],3.3 h
same,total clearance (CL),[4]; [14],110 mL/min/kg
same,mean maximum plasma concentration (Cmax),[4]; [15],"1,930 ng/ml"
same,terminal elimination half-life (t1/2),[4]; [15],8 h
same,time to Cmax (tmax),[4]; [15],2.25 h
same,CL/F,[4]; [16],111 mL/min/kg
same,mean Cmax,[4]; [16],625 ng/mL
same,mean residence time (MRT),[4]; [16],4.8 h
same,t1/2z,[4]; [16],2.38 h
same,time of Cmax,[4]; [16],2.2 h
same,CL/F,[4]; [17],42.7 mL/min/kg
same,MRT,[4]; [17],7.06 h
same,mean Cmax,[4]; [17],"2,299 ng/ml"
same,t1/2z,[4]; [17],5.13 h
same,tmax,[4]; [17],0.33 h
